Test results reported in ChEMBL document CHEMBL1147446, “Antagonists of human CCR5 receptor containing 4-(pyrazolyl)piperidine side chains. Part 3: SAR studies on the benzylpyrazole segment” (Bioorg Med Chem Lett, 2004).

Columns and labels:
[1] = target: C-C chemokine receptor type 5 (Homo sapiens, UniProt P51681); assay: Inhibitory concentration for displacement of [125I]-MIP-1 alpha from recombinant human CC chemokine receptor 5 (CCR5) expressed in CHO cell; assay type: cell-based
Summary of the method: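 Competitive binding to CCR5 on CHO cell membranes, read as displacement of [125I]-labeled MIP-1α. IC50 values are means of triplicate determinations. Standard errors were normally <15% within an assay. Assay-to-assay variation was within ±2-fold, judged from a standard compound.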

HeLa [2] = assay: Antiviral activities in a cell culture HIV-1 infectivity inhibition assay using HeLa cells; assay type: functional; details: Homo sapiens
HeLa [3] = assay: Antiviral activities in a cell culture HIV-1 infectivity inhibition assay using HeLa cells plus 50% normal human serum; assay type: functional

Sequence of C-C chemokine receptor type 5 (P51681 whole entry): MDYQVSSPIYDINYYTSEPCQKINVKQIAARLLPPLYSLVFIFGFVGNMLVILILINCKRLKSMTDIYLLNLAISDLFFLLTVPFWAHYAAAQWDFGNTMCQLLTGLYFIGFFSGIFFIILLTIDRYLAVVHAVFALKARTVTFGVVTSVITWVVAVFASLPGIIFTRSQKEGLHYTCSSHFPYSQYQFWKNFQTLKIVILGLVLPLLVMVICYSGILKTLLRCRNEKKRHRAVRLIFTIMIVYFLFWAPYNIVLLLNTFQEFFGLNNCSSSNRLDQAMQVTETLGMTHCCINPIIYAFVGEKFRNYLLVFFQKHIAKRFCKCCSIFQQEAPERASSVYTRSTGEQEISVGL

Compound | IC50 [1] [nM] | IC90 (HeLa [2]) [nM] | IC90 (HeLa [3]) [nM]
CCn1nc(Cc2ccc(C(F)(F)F)cc2)cc1C1CCN(C[C@H]2CN([C@@H](C(=O)O)C(C)C)C[C@@H]2c2cccc(F)c2)CC1 | 2 | 3.7 | 100
CCOc1ccc(Cc2cc(C3CCN(C[C@H]4CN([C@@H](C(=O)O)C(C)(C)C)C[C@@H]4c4cccc(F)c4)CC3)n(CC)n2)cc1F | 0.7 | < 0.14 | 11
CCn1nc(Cc2cccc(F)c2)cc1C1CCN(C[C@H]2CN([C@@H](C(=O)O)C3CCCCC3)C[C@@H]2c2cccc(F)c2)CC1 | 1 | < 0.14 | 33
CC[C@H](C)[C@H](C(=O)O)N1C[C@H](CN2CCC(c3cc(Cc4ccc(C#N)cc4)nn3CC)CC2)[C@@H](c2cccc(F)c2)C1 | 1.3 | < 0.14 | 3.7
CC[C@H](C)[C@H](C(=O)O)N1C[C@H](CN2CCC(c3cc(Cc4ccc(O)cc4)nn3CC)CC2)[C@@H](c2cccc(F)c2)C1 | 1.4 | 0.4 | 11
CCn1nc(Cc2ccc(OC(C)(C)C)cc2)cc1C1CCN(C[C@H]2CN([C@@H](C(=O)O)C(C)(C)C)C[C@@H]2c2cccc(F)c2)CC1 | 2 | 11 | 300
CC[C@H](C)[C@H](C(=O)O)N1C[C@H](CN2CCC(c3cc(Cc4ccc(Oc5ccccc5)cc4)nn3CC)CC2)[C@@H](c2cccc(F)c2)C1 | 0.4 | 1.2 | 100
CCOc1ccc(Cc2cc(C3CCN(C[C@H]4CN([C@@H](C(=O)O)C(C)C)C[C@@H]4c4cccc(F)c4)CC3)n(CC)n2)cc1 | 1 | 0.4 | 300
CCn1nc(Cc2ccc(OC)cc2)cc1C1CCN(C[C@H]2CN([C@@H](C(=O)O)C3CCCCC3)C[C@@H]2c2cccc(F)c2)CC1 | 1.1 | < 0.14 | 33
CCn1nc(Cc2ccc(OC(F)(F)F)cc2)cc1C1CCN(C[C@H]2CN([C@@H](C(=O)O)C(C)C)C[C@@H]2c2cccc(F)c2)CC1 | 0.8 | 3.7 | 300
CCn1nc(Cc2ccc(Cl)cc2)cc1C1CCN(C[C@H]2CN([C@@H](C(=O)O)C3CCCCC3)C[C@@H]2c2cccc(F)c2)CC1 | 0.9 | 0.4 | 100
CCn1nc(Cc2ccc(C(C)C)cc2)cc1C1CCN(C[C@H]2CN([C@@H](C(=O)O)C(C)(C)C)C[C@@H]2c2cccc(F)c2)CC1 | 0.6 | 0.4 | 33
CCn1nc(Cc2ccc(S(=O)(=O)c3ccccc3)cc2)cc1C1CCN(C[C@H]2CN([C@@H](C(=O)O)C(C)C)C[C@@H]2c2cccc(F)c2)CC1 | 1.3 | 0.4 | 33
CC[C@@H](C)[C@H](C(=O)O)N1C[C@H](CN2CCC(c3cc(Cc4ccc(OC(F)(F)F)cc4)nn3CC)CC2)[C@@H](c2cccc(F)c2)C1 | 0.6 | 1.2 | 100
CCn1nc(CC2CCCCC2)cc1C1CCN(C[C@H]2CN([C@@H](C(=O)O)C(C)C)C[C@@H]2c2cccc(F)c2)CC1 | 2.3 | 33 | > 300
CC[C@H](C)[C@H](C(=O)O)N1C[C@H](CN2CCC(c3cc(Cc4cccc(OC)c4)nn3CC)CC2)[C@@H](c2cccc(F)c2)C1 | 1.2 | < 0.14 | 100
CCn1nc(Cc2ccc(OC(F)(F)F)cc2)cc1C1CCN(C[C@H]2CN([C@@H](C(=O)O)C(C)(C)C)C[C@@H]2c2cccc(F)c2)CC1 | 0.6 | 1.2 | 100
CCn1nc(Cc2ccc(OC)c(C#N)c2)cc1C1CCN(C[C@H]2CN([C@@H](C(=O)O)C(C)C)C[C@@H]2c2cccc(F)c2)CC1 | 0.8 | 1.2 | 300
CCn1nc(Cc2ccc(OC(F)F)cc2)cc1C1CCN(C[C@H]2CN([C@@H](C(=O)O)C(C)C)C[C@@H]2c2cccc(F)c2)CC1 | 0.5 | < 0.14 | 100
CCOc1cccc(Cc2cc(C3CCN(C[C@H]4CN([C@@H](C(=O)O)[C@H](C)CC)C[C@@H]4c4cccc(F)c4)CC3)n(CC)n2)c1 | 0.8 | < 0.14 | > 300
CC[C@H](C)[C@H](C(=O)O)N1C[C@H](CN2CCC(c3cc(Cc4ccc(OCc5ccccc5)cc4)nn3CC)CC2)[C@@H](c2cccc(F)c2)C1 | 0.7 | 3.7 | 300
CCn1nc(Cc2ccc(F)cc2)cc1C1CCN(C[C@H]2CN([C@@H](C(=O)O)C3CCCCC3)C[C@@H]2c2cccc(F)c2)CC1 | 1.1 | 33 | –
CC[C@H](C)[C@H](C(=O)O)N1C[C@H](CN2CCC(c3cc(CC4CCCCC4)nn3CC)CC2)[C@@H](c2cccc(F)c2)C1 | 1.2 | 1.2 | 300
